Screens from PubChem BioAssay.
This is a sample that favours compounds with a hit; in the whole collection about 2.8% have one here.
pPAFAH FP inh – pPAFAH enzyme inhibitors, primary screen, biochemical, fluorescence polarization, human; inhibition, % at 3.39 µM; 330,000 tested, 1.5% active; Platelet-activating factor acetylhydrolase (Homo sapiens), Q13093; recombinant pPAFAH, FP-rhodamine probe fluorescence polarization;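 active = inhibition above the mean inhibition across the screen plus 3 SD, cut at about 25% in these data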;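 note: inhibitors block binding of the rhodamine activity-based probe so polarization drops; 0% = enzyme with DMSO and 100% = wells lacking pPAFAH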
Target sequence (Q13093 whole entry, looked up): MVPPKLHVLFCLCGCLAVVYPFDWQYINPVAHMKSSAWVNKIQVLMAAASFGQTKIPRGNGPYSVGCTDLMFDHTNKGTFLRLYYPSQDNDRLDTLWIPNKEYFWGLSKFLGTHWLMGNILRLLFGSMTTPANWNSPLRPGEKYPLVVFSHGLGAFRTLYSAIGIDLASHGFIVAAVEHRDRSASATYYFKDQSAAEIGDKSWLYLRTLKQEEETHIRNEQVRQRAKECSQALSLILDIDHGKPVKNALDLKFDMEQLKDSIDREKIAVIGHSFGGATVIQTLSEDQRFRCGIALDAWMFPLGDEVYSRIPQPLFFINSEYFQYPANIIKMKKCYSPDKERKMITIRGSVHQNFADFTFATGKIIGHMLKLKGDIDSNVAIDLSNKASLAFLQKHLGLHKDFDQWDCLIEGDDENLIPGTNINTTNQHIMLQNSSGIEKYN
PAFAH2 inh – PAFAH2 enzyme inhibitors, primary screen, biochemical, fluorescence polarization, human. Platelet-activating factor acetylhydrolase 2, cytoplasmic (Homo sapiens), Q99487. recombinant PAFAH2, FP-rhodamine activity probe. inhibition, % at 3.39 µM. 340,000 tested, 0.99% active. AID 492956, 2010;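 active = inhibition above the mean over all tested compounds plus 3 SD, cut at about 30% in these data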;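 note: inhibitors block probe labeling of enzyme so polarization drops; 0% = enzyme with DMSO and 100% = wells lacking PAFAH2 protein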
PAFAH1B3 inh – PAFAH1B3 enzyme inhibitors, primary screen, biochemical, fluorescence polarization, human; inhibition, % at 3.39 µM; Platelet-activating factor acetylhydrolase IB subunit alpha1 (Homo sapiens), Q15102; recombinant PAFAH1B3, FP-rhodamine probe; 340,000 tested, 0.28% active;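 active = inhibition above the screen-wide average of all tested compounds plus 3 SD, cut at about 25% in these data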;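 note: 0% = enzyme with DMSO only and 100% = wells lacking PAFAH1B3 protein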
Target sequence (Q15102 whole entry, looked up): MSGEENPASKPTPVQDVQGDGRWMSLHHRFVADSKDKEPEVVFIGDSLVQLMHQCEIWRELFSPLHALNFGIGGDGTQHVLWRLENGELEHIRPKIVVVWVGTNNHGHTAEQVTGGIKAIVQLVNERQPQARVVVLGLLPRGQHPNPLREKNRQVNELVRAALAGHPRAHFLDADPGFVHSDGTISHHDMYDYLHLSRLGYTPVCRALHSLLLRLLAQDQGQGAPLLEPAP
ARFGAP1 inhibitor – inhibitors of rat ARFGAP1 GAP activity, primary screen, biochemical, fluorescence polarization, GDP tracer; ADP-ribosylation factor GTPase-activating protein 1 (Rattus norvegicus), Q62848; Arfgap1-stimulated ARF1 GTP hydrolysis, GDP FP detection; 360,000 tested, 0.26% active; inhibition, % at 16.5 µM;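 active = inhibition above a per-plate limit, mean inhibition of low control wells plus 3 SD, cut at about 25% in these data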;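 note: 0% = DMSO wells with enzyme and 100% = wells lacking Arfgap1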
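Material: truncated rat Arfgap1 GAP domain; Incubation: compound-enzyme preincubation 20 min, reaction 120 min, detection 60 min, 25 °C; Read-out: percent inhibition of Arfgap1-stimulated GTP hydrolysis; Technique: FP, GDP Alexa 633 tracer displaced from anti-GDP antibody, 620/688 nm; Controls: No-Arfgap1 wells (100%) versus DMSO full-reaction wells (0%); Replication: single well per compound.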
PAFAH1B2 inh – PAFAH1B2 enzyme inhibitors, primary screen, biochemical, fluorescence polarization, human. recombinant PAFAH1B2, FP-rhodamine activity probe. inhibition, % at 3.39 µM. 340,000 tested, 1.2% active;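 active = inhibition above the mean of all tested compounds plus 3 SD, cut at about 24% in these data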;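 note: 0% = enzyme with DMSO and 100% = wells lacking PAFAH1B2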
ASAP1 inh – inhibitors of human ASAP1 ArfGAP activity, primary screen, biochemical, fluorescence polarization; 360,000 tested, 0.19% active; Arf-GAP with SH3 domain, ANK repeat and PH domain-containing protein 1 (Homo sapiens), …; ASAP1-stimulated ARF1 GTP hydrolysis, GDP FP detection; inhibition, % at 16.5 µM; in the data active = inhibition above about 25%;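 note: 0% = vehicle with enzyme and substrate and 100% = no enzyme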
* = called active by the depositor; . = no result given.

SMILES | pPAFAH FP inh | PAFAH2 inh | PAFAH1B3 inh | ARFGAP1 inhibitor | PAFAH1B2 inh | ASAP1 inh
COc1ccc(NS(=O)(=O)c2cccc(NC(=O)CCC(=O)c3cccs3)c2)cc1 | 33* | -1 | -2 | -3 | -3 | 0
COc1cc(/C=C2\SC(=S)NC2=O)ccc1OS(=O)(=O)c1ccccc1 | 2 | . | . | . | . | .
O=c1c(-c2cc3ccccc3[nH]2)nc2ccccc2n1C(CCc1ccccc1)c1nc2ccccc2[nH]1 (stereo unspecified) | . | . | . | 24 | . | 15
Cc1cccc(C)c1NC(=O)CNC(=O)CCNC(=O)c1ccco1 | -6 | -2 | 2 | 5 | 1 | 10
COc1ccc(NS(=O)(=O)c2cccc(C(=O)NNC(=O)CNC(=O)c3ccccc3)c2)cc1 | 28* | -1 | 5 | -7 | -2 | -1
Cc1c(C(=O)N2CCCCC2)c(S(=O)(=O)N2CCN(c3ccc(Cl)cc3)CC2)c(C)n1C | 25* | -3 | -2 | 11 | 15 | 19
Oc1ccccc1C=NNC(=S)NC1CC2C=CC1C2 (stereo unspecified) | . | . | . | 1 | . | -4
CN1CC[C@@H]2C(=O)N3CCc4ccc(Br)cc4[C@@H]3C[C@@H]21 | . | -3 | 8 | 10 | 3 | 1
Cc1cc(=O)oc2c3c(cc(OCC(=O)N[C@@H](CC(C)C)C(=O)O)c12)OC(C)(C)CC3 | 0 | 13 | 4 | 8 | 35* | 11
COc1cc2cc(CN(Cc3nnnn3Cc3ccco3)C3CCCCC3)c(=O)[nH]c2cc1OC | 26* | 6 | 7 | 11 | 4 | -2
Cc1ccc(-c2csc3ncnc(Nc4ccc(N5CCOCC5)cc4)c23)cc1 | 30* | 5 | 1 | -9 | 2 | 10
Cc1ccc(Cc2cnc(N3C(=N)SC(C)C3=O)s2)cc1 (stereo unspecified) | 25* | 13 | -6 | 11 | 75* | -6
CN(C)C(=O)c1cc(C(=O)c2ccc(F)cc2C(F)(F)F)c[nH]1 | 30* | 2 | 6 | -9 | 5 | 2
O=C(Nc1ncccc1O)c1cccc(S(=O)(=O)N2CCc3ccccc32)c1 | 5 | 34* | -5 | 3 | 48* | -8
CNC[C@H]1Oc2c(NC(=O)c3ccc(-c4nccs4)cc3)cccc2C(=O)N([C@@H](C)CO)C[C@@H]1C | 0 | 5 | 10 | -2 | -3 | 7
COc1ccc(NC(=O)C2CC2)cc1S(=O)(=O)N1CCOCC1 | 1 | 1 | 3 | 9 | 1 | -7
COC(=O)[C@]12C[C@H](CC(=O)N3CCC(c4ccccc4)CC3)C(=O)N(Cc3ccccc3)C1=C[C@H](C1CCCC1)O[C@@H]2C | . | . | . | 10 | . | -3
CC(=O)NC1CC2CCCC(C1)N2C(=O)Nc1cccc(Cl)c1 (stereo unspecified) | . | -3 | 12 | -3 | 6 | 9
S=c1[nH]nc(-c2cc(-c3ccccc3)n[nH]2)n1/N=C/C=C/c1ccco1 | 26* | . | . | 10 | . | 7
Cc1cc(NC(=O)COC(=O)c2ccc(Cl)cc2)no1 | . | . | . | 3 | . | -1
CCOC(=O)[C@H]1[C@H]2COc3ccc(C)cc3[C@@H]2N2C(=O)CN(Cc3ccco3)C(=O)[C@@]12C | 0 | 2 | -2 | -8 | -1 | -10
O=C(O)c1cc(-c2ccco2)nc2cc3ccccc3cc12 | 25* | 4 | 15 | 18 | 4 | -3
CCc1cc(C(=O)O)c(NC(=O)/C=C/c2ccc(OC)c(OC)c2)s1 | 19 | 9 | 6 | -7 | 25* | 3
O=C(N/N=C/c1cc([N+](=O)[O-])cc([N+](=O)[O-])c1O)/C(=C\c1cccs1)NC(=O)c1ccccc1 | 31* | 14 | 12 | 3 | 10 | 10
COc1cc(/C=N/NC(=O)c2sc3nc(C)cc(C)c3c2N)ccc1O | 31* | . | . | 11 | . | -8
SMILES | pPAFAH FP inh | PAFAH2 inh | PAFAH1B3 inh | ARFGAP1 inhibitor | PAFAH1B2 inh | ASAP1 inh
COc1ccc(NC(=O)CN(C)C(=O)c2cccc(S(=O)(=O)Nc3ccc(OC)cc3)c2)cc1 | 32* | 5 | 1 | 9 | -1 | 9
N#Cc1c(-c2ccco2)cc(-c2ccccc2)[nH]c1=O | 20 | 15 | 10 | -1 | 6 | -6
O=C(c1cnc(Cc2c[nH]c3ccccc23)c(I)c1)N1CCOCC1 | . | . | . | -4 | . | 3
COc1ccc(C2CC(c3ccccc3)=NN2c2ccc(C(N)=O)cc2)cc1 (stereo unspecified) | 13 | 5 | 4 | 12 | 3 | 5
CC(C)C(=O)NC(c1ccccc1)c1cc([N+](=O)[O-])c2cccnc2c1O (stereo unspecified) | 34* | 9 | -4 | 8 | 0 | 4
COc1ccc(CCNc2oc(Cc3cccc4ccccc34)nc2C#N)cc1OC | 3 | -6 | -7 | 8 | 4 | 9
CC1CCCC(NC(=O)COC(=O)c2ccc([N+](=O)[O-])s2)C1C (stereo unspecified) | 16 | 66* | 53* | -14 | 15 | 12
Cc1nonc1C(=O)N/N=C/c1ccc([N+](=O)[O-])o1 | 8 | 2 | 0 | -3 | 4 | 1
CCn1c(=O)c(=O)n(CC)c2cc(S(=O)(=O)Nc3ccc(C)cc3)ccc21 | 26* | 8 | 4 | -3 | 0 | 4
Cc1cc(C)c(S(=O)(=O)N2C[C@H]3CON(C)[C@H]3C[C@H]2c2ccc(-n3ccnc3)cc2)c(C)c1 | . | . | . | 8 | . | 6
O=C(COc1ccc2c(-c3ccccc3)cc(=O)oc2c1)N[C@@H](Cc1c[nH]c2ccc(O)cc12)C(=O)O | 16 | -2 | 5 | 5 | 63* | -3
O=C(NCc1ccccc1)c1cc(C2CCCN(C(=O)c3ccc4c(c3)CCO4)C2)on1 (stereo unspecified) | . | . | . | 2 | . | -6
COc1ccc(CN(C)CC(=O)Nc2sc3c(c2C#N)CCC3)c(OC)c1 | 5 | 8 | 6 | 7 | 24* | -2
Cc1c(Cl)cnc(NC(=O)COC(=O)[C@@H](NC(=O)c2ccco2)C(C)C)c1Cl | 16 | 8 | 4 | 0 | 2 | -4
